Consider 13 compounds from ChEMBL document CHEMBL4138058, “Design and synthesis of novel selective estrogen receptor degradation inducers based on the diphenylheptane skeleton” (Medchemcomm, 2017).

The target of test [1] is T1, Estrogen receptor (Homo sapiens) (UniProt P03372).
T1 sequence (whole entry): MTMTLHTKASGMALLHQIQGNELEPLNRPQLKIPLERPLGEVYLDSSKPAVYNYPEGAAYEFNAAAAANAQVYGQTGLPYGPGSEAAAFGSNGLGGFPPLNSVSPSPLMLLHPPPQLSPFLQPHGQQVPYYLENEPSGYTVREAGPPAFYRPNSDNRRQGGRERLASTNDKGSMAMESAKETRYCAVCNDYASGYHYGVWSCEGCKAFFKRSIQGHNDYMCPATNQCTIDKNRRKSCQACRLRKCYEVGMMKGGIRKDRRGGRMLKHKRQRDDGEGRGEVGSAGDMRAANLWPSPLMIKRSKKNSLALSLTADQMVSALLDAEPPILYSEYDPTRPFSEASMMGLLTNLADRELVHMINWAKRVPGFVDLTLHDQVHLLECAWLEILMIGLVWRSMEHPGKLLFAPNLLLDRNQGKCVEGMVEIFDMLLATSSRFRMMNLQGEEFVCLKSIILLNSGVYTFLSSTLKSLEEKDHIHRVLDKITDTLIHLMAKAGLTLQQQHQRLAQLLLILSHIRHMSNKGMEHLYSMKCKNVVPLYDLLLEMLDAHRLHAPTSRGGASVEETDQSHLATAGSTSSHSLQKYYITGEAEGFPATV
In words: Downregulation of ERalpha expression in human MCF7 cells at 1 uM after 6 hrs by Western blot method relative to beta-actin. The format is cell-based. The procedure, abridged: (§1)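 MCF-7 cells kept in DMEM with 10% FBS, kanamycin and 10 μg/mL insulin, then exposed to compounds for 6 h. Lysates made in SDS buffer (0.1 M Tris-HCl pH 8.0, 10% glycerol, 1% SDS), boiled, BCA-normalized and run on SDS-PAGE. Blots probed with anti-ERα, AR, AhR or VDR and β-actin or lamin B. Chemiluminescence quantified as target/loading-protein ratio; means ± S.E., n=3.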

Test [2] has as its target T1, Estrogen receptor (Homo sapiens). Kind of test: Downregulation of ERalpha expression in human MCF7 cells at 3 uM after 6 hrs by Western blot method relative to beta-actin. It counts as cell-based. In short, it runs like this: as §1
For orientation: In western blotting, separated proteins are transferred to a membrane and probed.

Another test addresses T2, Estrogen receptor (Homo sapiens, UniProt P03372).
T2 sequence (P03372 whole entry): T1 sequence (whole entry)
In words: Displacement of Fluormone ES2 Green from full-length untagged human ERalpha expressed in insect cells after 2 hrs by fluorescence polarization assay. For orientation: In fluorescence polarisation assays a small probe gives low polarisation when free and higher when bound to something large.

Test [3] addresses T1, Estrogen receptor (Homo sapiens). Kind of test: Downregulation of ERalpha expression in human MCF7 cells at 10 uM after 6 hrs by Western blot method relative to beta-actin. The format is cell-based. The procedure, abridged:
as §1

The target is the same in test [4]. Kind of test: Displacement of Fluormone ES2 Green from full-length untagged human ERalpha expressed in insect cells at 1 uM after 2 hrs by fluorescence polarization assay. In short, it runs like this:
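Competitive fluorescence polarization binding to ERα run with a commercial kit per manufacturer's instructions. Compounds taken from 10 mM DMSO stock. mP read at 470 nm excitation and 535 nm emission. Fraction bound correlated with mP and plotted against competitor concentration.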

The target is the same in test [5]. In words: Antagonist activity at GAL4-fused human ERalpha LBD expressed in HEK293 cells assessed as inhibition of 17beta-estradiol-induced transcriptional activation at 10 uM after 16 to 20 hrs by luciferase reporter gene assay relative to control. It counts as cell-based. In short, it runs like this: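 HEK293 cells grown in phenol red-free DMEM with 10% FBS at 37 °C, 5% CO2. Calcium phosphate co-transfection with GAL4-hERα LBD plasmid, MH100x4-tk-luciferase reporter and β-galactosidase normalization plasmid. Compounds added 8 h post-transfection with 0.3 nM 17β-estradiol; harvested 16–20 h later. Luciferase normalized to β-galactosidase; means of triplicate assays.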
(In general: In a reporter assay the amount or activity of a reporter protein is the signal.)

Each structure is given as a SMILES string. The source made the active and inactive calls. The rule behind the calls is not given here.

Usually IC50 stands for the concentration needed to halve the response being measured. Higher therefore signals weaker potency. Regarding `CCCCCCCCCCCCNCCOc1ccc(C(CCC)(CCC)c2ccc(O)c(C)c2)cc1C`, the Activity was 93% in test [1], 83% in test [2] and 68% in test [3]. Also, the IC50 at Estrogen receptor worked out at 4.9 nM.

Take `CCCC(CCC)(c1ccc(O)c(C)c1)c1ccc(OCCN(C)C)c(C)c1`: the Activity was 109% in test [1], 115% in test [2] and 100% in test [3]. Moreover, the IC50 at Estrogen receptor was 313 nM.

By inhibition is commonly meant the change of the read-out against control, counted positive when it falls. Turning to `CCCCCCCCCCCCOc1ccc(C(CCC)(CCC)c2ccc(O)c(C)c2)cc1C`, the Activity in test [1] amounted to 128%; in test [2], 111%; in test [3], 96%. Besides, the inhibition result in test [4] was “inactive”. The inhibition in test [5] turned out to be 61%.

Turning to `CCCCCCOc1ccc(C(CCC)(CCC)c2ccc(O)c(C)c2)cc1C`, the Activity was 89% in test [1], 95% in test [2] and 86% in test [3]. Besides, at Estrogen receptor, the IC50 was 168 nM.

As for `CCCCCCNCCOc1ccc(C(CCC)(CCC)c2ccc(O)c(C)c2)cc1C`, the Activity is 185% in test [1], 185% in test [2] and 112% in test [3]. Besides, the IC50 at Estrogen receptor stood at 78 nM.

Consider `CCCCCCCCCCCCCCCCNCCOc1ccc(C(CCC)(CCC)c2ccc(O)c(C)c2)cc1C`, for which the Activity in test [1] was determined as 92%; in test [2] it was 82%; in test [3], 70%. For the same compound, the IC50 at Estrogen receptor worked out at 20 nM.

`CCCC(CCC)(c1ccc(O)c(C)c1)c1ccc(O)c(C)c1`: the figures for the Activity in test [1], in test [2] and in test [3] were 80%, 79% and 70%, respectively. Also, the half-inhibitory concentration (IC50) at Estrogen receptor is 7.3 nM.

Regarding `CCCCOc1ccc(C(CCC)(CCC)c2ccc(O)c(C)c2)cc1C`, the results for the Activity in test [1], in test [2] and in test [3] were 84%, 82% and 68%, respectively. On Estrogen receptor, this compound gave an IC50 of 87 nM.

With `CCCC(CCC)(c1ccc(O)c(C)c1)c1ccc(OCC)c(C)c1`, the Activity is 95% in test [1], 96% in test [2] and 87% in test [3]. In addition, on Estrogen receptor, the IC50 was determined as 40 nM.

Turning to `CCCCCCCCCCOc1ccc(C(CCC)(CCC)c2ccc(O)c(C)c2)cc1C`, the Activity came to 118% in test [1], 120% in test [2] and 106% in test [3]. The inhibition result in test [4] is “inactive”.

In the case of `CCCCCCCCOc1ccc(C(CCC)(CCC)c2ccc(O)c(C)c2)cc1C`, the Activity in test [1], in test [2] and in test [3] was 105% throughout. This compound also returned an IC50 on Estrogen receptor of 400 nM.

With `CCCCCCCCNCCOc1ccc(C(CCC)(CCC)c2ccc(O)c(C)c2)cc1C`, the Activity in test [1] was 111%; in test [2], 112%; in test [3] it was 69%. On Estrogen receptor, this compound yielded an IC50 of 2.4 nM.

Consider `CCCC(CCC)(c1ccc(O)c(C)c1)c1ccc(OCCN)c(C)c1`, for which the figures for the Activity in test [1], in test [2] and in test [3] were 145%, 154% and 150%, respectively. For the same compound, the IC50 on Estrogen receptor was found to be 78 nM.
